The values that follow come from ChEMBL document CHEMBL1154176, “Thiazolidinedione derivatives as PTP1B inhibitors with antihyperglycemic and antiobesity effects” (Bioorg Med Chem Lett, 2009).

SMILES strings stand for the structures. Active and inactive are the calls of the source. No cut-off for these calls is given here. A value given as a limit tells only on which side of the number the result lay.

The target in test [1] is T1, Tyrosine-protein phosphatase non-receptor type 1 (Homo sapiens, UniProt P18031).
T1 sequence (P18031 whole entry): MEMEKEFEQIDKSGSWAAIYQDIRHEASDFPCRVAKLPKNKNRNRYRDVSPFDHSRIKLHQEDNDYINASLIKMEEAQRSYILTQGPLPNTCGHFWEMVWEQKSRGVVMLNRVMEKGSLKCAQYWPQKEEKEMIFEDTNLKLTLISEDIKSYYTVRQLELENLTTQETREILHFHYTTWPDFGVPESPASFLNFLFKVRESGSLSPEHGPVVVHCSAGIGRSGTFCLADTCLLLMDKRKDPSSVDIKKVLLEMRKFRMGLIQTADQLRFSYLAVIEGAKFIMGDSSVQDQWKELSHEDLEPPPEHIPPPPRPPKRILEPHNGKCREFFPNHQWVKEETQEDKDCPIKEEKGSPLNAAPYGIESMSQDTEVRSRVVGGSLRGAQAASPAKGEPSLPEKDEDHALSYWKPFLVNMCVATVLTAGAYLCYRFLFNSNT
In words: Inhibition of PTP1B.

For test [2], the system named is Mus musculus. In words: Antiobesity activity in high fat diet-induced obese C57BL/6J Jms Slc mouse model assessed as decrease in body weight gain per kilocalories of food intake at 143 mg/kg/day, po for 4 weeks administered with high fat diet. The test is classed as functional. Set-up: scale not given: the % may be the effect or the level left. The gist of the method: (§1)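 Male C57BL/6J Jms Slc mice were acclimatized 1 wk on low-fat diet (10% kcal fat), then fed high-fat diet (45% kcal fat) ad libitum for 8 wk. They were split into groups of equal mean body weight and given HFD or HFD with drug mixed into the food (2.0 g/kg diet; DMSO plus 1% aqueous polyglycerol fatty acid ester) for 4 wk. Read-outs: weight gain and feed efficiency (weight gain/kcal ×100).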

Test [3] is described as follows: Inhibition of yeast PTP1. Details: species or system Saccharomyces cerevisiae. The gist of the method:
(§2)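 Phosphatase activity was measured as p-nitrophenyl phosphate hydrolysis (2 mM pNPP in the reaction) over a range of inhibitor concentrations to derive IC50. Conditions were identical for all enzymes except enzyme level: PTP1B 40 nM, E. coli-expressed SHP-1 catalytic domain 100 nM, E. coli-expressed YPTP1 15 nM, LAR-D1 and TC-PTP 33 units/mL. Ki was calculated as IC50 = Ki(1+[S]/KM). Mean ± SD of two or more experiments.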

The target in test [4] is T2, Tyrosine-protein phosphatase non-receptor type 2 (Homo sapiens, UniProt P17706).
T2 sequence (P17706 whole entry): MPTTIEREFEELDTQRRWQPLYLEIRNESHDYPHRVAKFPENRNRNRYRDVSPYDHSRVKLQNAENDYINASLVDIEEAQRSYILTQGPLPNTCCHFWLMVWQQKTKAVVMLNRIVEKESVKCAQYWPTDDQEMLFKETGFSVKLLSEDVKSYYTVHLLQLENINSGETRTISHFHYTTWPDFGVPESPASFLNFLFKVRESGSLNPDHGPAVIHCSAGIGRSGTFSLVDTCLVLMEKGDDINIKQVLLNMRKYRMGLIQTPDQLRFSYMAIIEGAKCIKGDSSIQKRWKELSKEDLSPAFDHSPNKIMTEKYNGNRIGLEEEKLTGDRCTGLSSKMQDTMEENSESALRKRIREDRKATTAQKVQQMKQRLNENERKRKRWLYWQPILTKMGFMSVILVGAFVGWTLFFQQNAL
In words: Inhibition of TC-PTP. The gist of the method: as §2

For test [5], the system named is Mus musculus. In words: Hypoglycemic activity in high fat diet-induced obese C57BL/6J Jms Slc mouse model assessed as non-esterified free fatty acid level at 143 mg/kg/day, po for 4 weeks administered with high fat diet followed by 5 days recovery period on their own high fat diet with drug (Rvb= 0.71 +/- 0.22 mM). The test is classed as functional. The gist of the method:
(§3)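 HFD-obese mice (8 wk HFD) received HFD with drug in the diet (2.0 g/kg diet) for 4 wk, then continued 5 d on their diets. After an overnight fast and anesthesia, blood was taken by cardiac puncture. Serum triglyceride and total cholesterol were measured by enzymatic kits, and NEFA by a half-micro test kit. Mean ± SD, n = 8/group; one-way ANOVA.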

The nature of test [6]: Selectivity for PTP1B over yeast PTP1.
The subject of test [7] is Mus musculus. In words: Hypoglycemic activity in high fat diet-induced obese C57BL/6J Jms Slc mouse model assessed as reduction in fasting blood glucose level at 143 mg/kg/day, po for 4 weeks administered with high fat diet measured after 6 hrs of fasting. The test is classed as functional, organism-based. The gist of the method: (§4)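 After 8 wk of HFD and 4 wk of HFD with drug in the diet (2.0 g/kg diet), mice were fasted 6 h. Fasting blood glucose was taken at 0 min, glucose was then injected intraperitoneally, and tail blood was sampled at timed intervals up to 120 min.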

Test [8] deals with Receptor-type tyrosine-protein phosphatase F (Homo sapiens, UniProt P10586). In words: Inhibition of membrane proximal catalytic domain of LAR. Put shortly:
as §2

Test [9] in a line: Selectivity for PTP1B over TC-PTP.
Test [10] concerns Mus musculus. In words: Hypoglycemic activity in high fat diet-induced obese C57BL/6J Jms Slc mouse model at 143 mg/kg/day, po for 4 weeks administered with high fat diet by glucose tolerance test. The test is classed as functional, organism-based. Put shortly:
as §4

Test [11] can be described thus: Selectivity for PTP1B over membrane proximal catalytic domain of LAR.
The test system of test [12] is Mus musculus. In words: Hypoglycemic activity in high fat diet-induced obese C57BL/6J Jms Slc mouse model assessed as triglyceride level at 143 mg/kg/day, po for 4 weeks administered with high fat diet followed by 5 days recovery period on their own high fat diet with drug (Rvb= 124 +/- 16 mg/dL). The test is classed as functional. Put shortly:
as §3

For test [13], the target named is Tyrosine-protein phosphatase non-receptor type 6 (Homo sapiens, UniProt P29350). In words: Inhibition of SHP1 catalytic domain expressed in Escherichia coli. Put shortly: as §2
Test [14] deals with Mus musculus. In words: Hypoglycemic activity in high fat diet-induced obese C57BL/6J Jms Slc mouse model assessed as total cholesterol level at 143 mg/kg/day, po for 4 weeks administered with high fat diet followed by 5 days recovery period on their own high fat diet with drug (Rvb= 152 +/- 6 mg/dL). The test is classed as functional. The gist of the method:
as §3

Test [15] concerns Mus musculus. In words: Antiobesity activity in high fat diet-induced obese C57BL/6J Jms Slc mouse model assessed as body weight gain at 143 mg/kg/day, po for 4 weeks administered with high fat diet (Rvb= 4.88 +/- 0.46 g). The test is classed as functional. The gist of the method: as §1
Test [16] in a line: Inhibition of Yersinia YOP. Put shortly: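 Purchased YOP enzyme at 50 units (manufacturer's definition)/mL, with p-nitrophenyl phosphate substrate at 2 mM in the reaction mixture. pNPP hydrolase activity was measured across a range of inhibitor concentrations to derive IC50. Ki was obtained from IC50 = Ki(1 + [S]/KM). Values are mean and SD of two or more experiments.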

Test [17] relates to Mus musculus. In words: Antiobesity activity in high fat diet-induced obese C57BL/6J Jms Slc mouse model assessed as epididymal fat at 143 mg/kg/day, po for 4 weeks administered with high fat diet followed by 5 days recovery period on their own high fat diet with drug (Rvb= 1.87 +/- 0.08 g). The test is classed as functional. The gist of the method: (§5)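 Obesity was induced by HFD (45% kcal fat) for 8 wk, followed by 4 wk of HFD or HFD with drug in the diet (2.0 g/kg diet). After the glucose tolerance test, mice stayed on their diets for 5 d more and were fasted overnight. Epididymal and retroperitoneal fat pads were excised and weighed. Significance versus HFD by one-way ANOVA.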

For test [18], the system named is Mus musculus. In words: Antiobesity activity in high fat diet-induced obese C57BL/6J Jms Slc mouse model assessed as retroperitoneal fat at 143 mg/kg/day, po for 4 weeks administered with high fat diet followed by 5 days recovery period on their own high fat diet with drug (Rvb= 0.69 +/- 0.06 g). The test is classed as functional. The gist of the method: as §5

Tyrosine-protein phosphatase non-receptor type 6, sequence (P29350 whole entry, the tested form may be a part): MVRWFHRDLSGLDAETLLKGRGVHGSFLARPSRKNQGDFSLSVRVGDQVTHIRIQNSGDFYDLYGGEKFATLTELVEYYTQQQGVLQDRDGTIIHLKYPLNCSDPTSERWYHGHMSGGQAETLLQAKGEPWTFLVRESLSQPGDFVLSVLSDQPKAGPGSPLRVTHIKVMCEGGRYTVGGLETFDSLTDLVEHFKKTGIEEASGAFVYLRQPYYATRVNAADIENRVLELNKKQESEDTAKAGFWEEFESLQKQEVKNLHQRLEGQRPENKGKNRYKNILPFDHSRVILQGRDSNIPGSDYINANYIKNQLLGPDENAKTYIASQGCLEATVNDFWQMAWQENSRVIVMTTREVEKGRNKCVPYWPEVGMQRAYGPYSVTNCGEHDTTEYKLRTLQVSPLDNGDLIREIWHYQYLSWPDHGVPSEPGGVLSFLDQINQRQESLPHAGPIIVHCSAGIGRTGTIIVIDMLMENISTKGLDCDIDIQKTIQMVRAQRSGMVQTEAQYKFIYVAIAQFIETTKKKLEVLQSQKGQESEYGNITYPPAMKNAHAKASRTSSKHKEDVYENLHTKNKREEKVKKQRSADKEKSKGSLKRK
Receptor-type tyrosine-protein phosphatase F, sequence (P10586 whole entry, the tested form may be a part): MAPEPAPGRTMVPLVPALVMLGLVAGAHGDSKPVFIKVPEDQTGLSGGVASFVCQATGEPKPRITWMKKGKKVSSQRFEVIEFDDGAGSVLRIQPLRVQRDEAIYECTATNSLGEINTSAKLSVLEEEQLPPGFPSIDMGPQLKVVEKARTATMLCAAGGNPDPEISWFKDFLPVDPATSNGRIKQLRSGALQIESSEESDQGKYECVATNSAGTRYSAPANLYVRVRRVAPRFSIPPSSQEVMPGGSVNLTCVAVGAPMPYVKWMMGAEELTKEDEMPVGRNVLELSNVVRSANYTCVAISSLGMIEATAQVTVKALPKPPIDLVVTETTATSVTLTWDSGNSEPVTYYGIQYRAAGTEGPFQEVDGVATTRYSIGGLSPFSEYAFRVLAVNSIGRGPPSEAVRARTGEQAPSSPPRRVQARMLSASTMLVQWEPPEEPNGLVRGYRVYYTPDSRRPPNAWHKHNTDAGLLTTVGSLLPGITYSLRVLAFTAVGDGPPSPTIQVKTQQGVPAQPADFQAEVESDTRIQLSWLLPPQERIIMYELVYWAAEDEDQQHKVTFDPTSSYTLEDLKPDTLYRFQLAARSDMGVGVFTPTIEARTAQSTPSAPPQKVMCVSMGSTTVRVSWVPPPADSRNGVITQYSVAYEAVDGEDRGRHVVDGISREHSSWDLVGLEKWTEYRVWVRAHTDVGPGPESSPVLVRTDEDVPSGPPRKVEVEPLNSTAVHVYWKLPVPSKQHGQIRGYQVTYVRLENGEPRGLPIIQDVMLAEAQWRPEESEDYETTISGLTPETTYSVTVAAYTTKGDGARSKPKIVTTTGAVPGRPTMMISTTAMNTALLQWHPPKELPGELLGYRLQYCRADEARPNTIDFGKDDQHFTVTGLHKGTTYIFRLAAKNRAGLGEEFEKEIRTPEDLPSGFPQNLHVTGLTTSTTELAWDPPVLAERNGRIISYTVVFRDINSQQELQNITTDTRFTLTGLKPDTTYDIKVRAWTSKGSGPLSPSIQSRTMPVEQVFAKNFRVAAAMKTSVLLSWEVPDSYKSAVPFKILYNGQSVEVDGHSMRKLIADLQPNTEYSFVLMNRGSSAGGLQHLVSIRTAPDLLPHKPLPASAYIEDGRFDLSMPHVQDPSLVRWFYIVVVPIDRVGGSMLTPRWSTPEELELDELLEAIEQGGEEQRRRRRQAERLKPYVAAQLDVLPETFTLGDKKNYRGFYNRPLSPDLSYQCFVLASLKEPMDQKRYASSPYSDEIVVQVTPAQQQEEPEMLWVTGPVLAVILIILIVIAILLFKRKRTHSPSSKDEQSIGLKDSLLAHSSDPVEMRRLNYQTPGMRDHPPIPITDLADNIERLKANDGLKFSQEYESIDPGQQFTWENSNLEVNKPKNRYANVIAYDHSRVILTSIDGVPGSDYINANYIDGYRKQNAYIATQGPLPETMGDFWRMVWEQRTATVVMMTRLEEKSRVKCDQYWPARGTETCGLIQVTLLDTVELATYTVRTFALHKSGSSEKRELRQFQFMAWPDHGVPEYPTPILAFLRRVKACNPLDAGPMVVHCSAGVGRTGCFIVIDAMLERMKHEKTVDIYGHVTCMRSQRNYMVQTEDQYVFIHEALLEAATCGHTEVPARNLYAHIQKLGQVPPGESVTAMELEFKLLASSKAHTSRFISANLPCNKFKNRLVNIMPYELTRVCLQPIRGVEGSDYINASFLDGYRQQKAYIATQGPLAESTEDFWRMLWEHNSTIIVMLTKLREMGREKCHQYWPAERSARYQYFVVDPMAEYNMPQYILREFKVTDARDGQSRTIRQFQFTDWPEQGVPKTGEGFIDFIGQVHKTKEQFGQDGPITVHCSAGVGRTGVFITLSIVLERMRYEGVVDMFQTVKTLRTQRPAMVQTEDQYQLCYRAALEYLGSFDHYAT

The IC50 is the midpoint of a concentration-inhibition curve. Molecule `O=C1NC(=O)/C(=C/c2ccc(OCc3ccccc3)c(Br)c2)S1` showed an IC50 in test [1] of 15 µM.

`Cc1c(C)c2c(c(C)c1O)CCC(C)(COc1ccc(CC3SC(=O)NC3=O)cc1)O2` (stereo unspecified) [TROGLITAZONE] yielded a half-inhibitory concentration (IC50) in test [1] of 55 µM.

In [1], `CN(CCOc1ccc(CC2SC(=O)NC2=O)cc1)c1ccccn1` (stereo unspecified) [ROSIGLITAZONE] displayed an IC50 of 400 µM.

`CCc1ccc(CCOc2ccc(CC3SC(=O)NC3=O)cc2)nc1` (stereo unspecified) [PIOGLITAZONE] showed a half-maximal inhibitory concentration (IC50) in test [1] of 220 µM.

In test [1], `O=C1NC(=O)/C(=C/c2ccc(OCc3ccc(C(F)(F)F)cc3)c(Br)c2)S1` showed a half-inhibitory concentration (IC50) of 5 µM.

Usually Ki stands for the equilibrium dissociation constant of an inhibitor or competing ligand from its target. `O=C1NC(=O)/C(=C/c2cc(Br)ccc2OCc2cc(C(F)(F)F)cc(C(F)(F)F)c2)S1`: the Activity in the test with Mus musculus [2] was 0.68%; in the test with Mus musculus [5] it was 0.22 mM; with Mus musculus [12] it was 78 mg/dL; in the test with Mus musculus [14] it was 125 mg/dL; with Mus musculus [15], 2.16 g; in the test with Mus musculus [17] it was 1.27 g. In addition, the Activity with Mus musculus [18] was found to be 0.42 g. For the same molecule, the IC50 was 18 µM in test [3]; 16 µM in test [4]; greater than 100 µM in test [8]; 5 µM in test [1]; 5.8 µM in test [13]; 6 µM in [16]. For the same molecule, the Ki in test [3] was determined as 7.7 µM; in test [4] it was 4.5 µM; in test [1], 2.1 µM; in test [13], 2.2 µM. The fold change (FC) is 3.7 in test [6], 2.2 in test [9] and greater than 20 in test [11]. The result in the test on Mus musculus [7] was inactive. Further, the result in the test with Mus musculus [10] was Active.

In the case of `O=C1NC(=O)/C(=C/c2ccc(OCc3ccc(F)cc3)c(Br)c2)S1`, in test [1], the IC50 amounted to 11 µM.

`O=C1NC(=O)/C(=C/c2cc(Br)ccc2OCc2ccccc2)S1` gave an IC50 in [1] of 9 µM.

Turning to `O=C1NC(=O)/C(=C/c2ccc(OCc3ccc(C(F)(F)F)cc3)cc2)S1`, it took 14 µM to reach half-maximal inhibition in [1] (IC50).

For the molecule `O=C1NC(=O)/C(=C/c2cc(-c3ccccc3)ccc2OCc2ccccc2)S1`, the 50% inhibitory concentration (IC50) in test [1] worked out at 16 µM.

For the molecule `O=C1NC(=O)/C(=C/c2cc(F)ccc2OCc2ccc(C(F)(F)F)cc2)S1`, in test [1], the IC50 was found to be 15 µM.

On to `O=C1NC(=O)/C(=C/c2cc(Br)ccc2OCc2cccc(C(F)(F)F)c2)S1`, for which the IC50 in [1] amounted to 8 µM.

As for `O=C1NC(=O)/C(=C/c2ccc(OCc3ccc(C(F)(F)F)cc3)c(-c3ccccc3)c2)S1`, the IC50 in test [1] worked out at 6 µM.

`O=C1NC(=O)/C(=C/c2cc(Br)ccc2OCc2ccc(C(F)(F)F)cc2)S1` gave an IC50 in test [1] of 8 µM.

The molecule `O=C1NC(=O)/C(=C/c2ccc(OCc3ccccc3)c(-c3ccccc3)c2)S1` gave a half-maximal inhibitory concentration (IC50) in test [1] of 9 µM.

Turning to `O=C1NC(=O)/C(=C/c2cc(F)ccc2OCc2cc(C(F)(F)F)cc(C(F)(F)F)c2)S1`, the 50% inhibitory concentration (IC50) in test [1] came out at 8 µM.

For `O=C1NC(=O)/C(=C/c2cc(Br)ccc2OCc2ccc(F)cc2)S1`, in [1], it took 23 µM to reach half-maximal inhibition (IC50).

Molecule `O=C1NC(=O)/C(=C/c2cc(Br)ccc2OCc2ccccc2C(F)(F)F)S1` came in with a 50% inhibitory concentration (IC50) in test [1] of 8 µM.

Consider `O=C1NC(=O)/C(=C/c2ccc(OCc3ccccc3)cc2)S1`, for which it took 64 µM to reach half-maximal inhibition in test [1] (IC50).

In test [1], `O=C1NC(=O)/C(=C/c2ccc(OCc3ccc(F)cc3)cc2)S1` gave a half-inhibitory concentration (IC50) of 68 µM.
